Source: PubChem
Sampled rows, rich in hits. Any-hit rate of the full collection: about 1.8%.
CHRM5 PAM – human M5 muscarinic receptor positive allosteric modulators, primary screen, CHO-K1 cells, Fluo-8 calcium fluorescence. CHO-K1 hM5, ACh EC20 PAM; 0% = ACh EC20, 100% = ACh EC100. 360,000 tested, 0.3% active. activation, % at 3 µM. Muscarinic acetylcholine receptor M5 (Homo sapiens), P08912;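 active = activation above the run cutoff, the mean activation of all test compounds plus 3 SD, cut at about 18% in these data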
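Replicates: One well per compound, no replicates | System: Human M5 receptor in CHO-K1 cells | Benchmarks: Low control EC20 acetylcholine (0%), high control EC100 acetylcholine (100%) | Probe or stimulus: Acetylcholine, EC20 level | Times: Fluo-8 loading 80 min at 37 °C plus 30 min room temperature | Signal: Intracellular calcium via Fluo-8 fluorescence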
M5 antag – human M5 muscarinic receptor antagonists, primary screen, CHO cells, Fluo-8 calcium fluorescence; Muscarinic acetylcholine receptor M5 (Homo sapiens), P08912; CHO-hM5 cells, ACh EC80; inhibition, % at 3 µM; 360,000 tested, 0.59% active;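 active = inhibition above a per-plate cutoff, the mean of that plate's test compounds plus 3 SD, cut at about 27% in these data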;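 note: 0% = acetylcholine EC80 with DMSO and 100% = DMSO without agonist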
M5 ag – human M5 muscarinic receptor agonists, primary screen, CHO-K1 cells, Fluo-8 calcium fluorescence. 360,000 tested, 0.19% active. activation, % at 3 µM. Muscarinic acetylcholine receptor M5 (Homo sapiens), P08912. CHO-K1 hM5 cells; 0% DMSO wells, 100% maximal acetylcholine response;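 active = activation above the run's mean over test compounds plus 3 SD, cut at about 23% in these data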;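 note: signal is peak over basal fluorescence ratio across the kinetic read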
M4 PAM – human M4 muscarinic receptor positive allosteric modulators, primary screen, CHO-K1 cells, Fluo-8 calcium fluorescence; Muscarinic acetylcholine receptor M4 (Homo sapiens), P08173; 360,000 tested, 0.4% active; CHO-K1 hM4/Gqi5, ACh EC20; 0% = ACh EC20, 100% = maximal ACh; activation, % at 3 µM;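 active = activation above its plate's cutoff, the mean activation of sample wells plus 3 SD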
Target sequence (P08173 whole entry, looked up): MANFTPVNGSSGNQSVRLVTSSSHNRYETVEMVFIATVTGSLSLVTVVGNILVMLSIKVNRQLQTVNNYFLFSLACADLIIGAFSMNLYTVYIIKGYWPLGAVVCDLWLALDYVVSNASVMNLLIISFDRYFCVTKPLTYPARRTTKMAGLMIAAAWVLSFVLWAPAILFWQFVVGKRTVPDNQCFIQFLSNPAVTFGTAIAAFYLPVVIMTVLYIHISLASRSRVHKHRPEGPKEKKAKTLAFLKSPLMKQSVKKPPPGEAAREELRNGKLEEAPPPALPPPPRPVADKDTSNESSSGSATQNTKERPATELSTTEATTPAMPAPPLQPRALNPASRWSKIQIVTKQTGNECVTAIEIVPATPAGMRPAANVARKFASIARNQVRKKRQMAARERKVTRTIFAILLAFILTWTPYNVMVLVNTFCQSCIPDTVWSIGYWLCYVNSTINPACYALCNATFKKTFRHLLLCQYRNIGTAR
CHRM4 agonist – human M4 muscarinic receptor agonists, primary screen, CHO-K1 cells, Fluo-8 calcium fluorescence | 360,000 tested, 0.14% active | CHO-K1 hM4/Gqi5; vehicle 0%, full acetylcholine response 100% | activation, % at 3 µM | AID 624127, 2012 | Muscarinic acetylcholine receptor M4 (Homo sapiens), P08173;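 active = activation above the run mean over all test wells plus 3 SD, cut at about 32% in these data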;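 note: peak over basal fluorescence ratio per well then scaled between controls; 0% = DMSO wells and 100% = acetylcholine at EC100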
M4 antag – human M4 muscarinic receptor antagonists, primary screen, CHO cells, Fluo-8 calcium fluorescence. CHO-hM4 cells, ACh EC80. inhibition, % at 3 µM. 360,000 tested, 0.73% active. AID 624125, 2012;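 active = inhibition above its plate's cutoff, the mean inhibition of sample wells plus 3 SD, cut at about 27% in these data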;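 note: 0% = acetylcholine EC80 with DMSO and 100% = DMSO without agonist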
* marks the source's active call; other numbers are inactive results; ! = repeats disagree.

SMILES | CHRM5 PAM | M5 antag | M5 ag | M4 PAM | CHRM4 agonist | M4 antag
CC(=O)N(c1ccccc1)C(C(=O)c1ccccc1)c1ccccc1 (stereo unspecified) | 3.8 | 3.7 | -7.7 | -0.5 | 5.3 | -5.0
Cc1ccc(NC(=O)C(C)OC(=O)Cc2c[nH]c3ccccc23)cc1 (stereo unspecified) | 17.0 | -10.1 | -5.5 | 23.7* | 2.4 | -12.2
O=S(=O)(c1cccc(F)c1)N1CCN(Cc2cc3c(cc2Br)OCCO3)CC1 | -0.7 | 4.9 | 5.6 | 0.4 | 1.0 | 2.6
N#C/C(=C(/O)CO/N=C/c1ccccc1Cl)c1nc2ccccc2[nH]1 | -0.1 | 4.8 | -0.1 | 1.2 | -0.1 | 6.2
Cc1cc(NC(=O)c2cc3ccccc3o2)ccc1NC(=O)c1ccccc1 | -5.0 | 6.0 | -2.9 | -5.2 | 9.7 | -8.2
Cc1ccc(S(=O)(=O)Nc2c(C)cc(C)nc2Cl)cc1 | -5.8 | 2.5 | -4.7 | -1.5 | 1.1 | 1.4
COc1ccc(-n2c(C)cc(/C=C3\SC(=S)N(Cc4ccco4)C3=O)c2C)cc1 | -0.5 | 8.4 | 8.0 | 0.9 | 1.9 | 6.7
CCN(C1CCS(=O)(=O)C1)S(=O)(=O)c1ccc(OC)c(OC)c1 (stereo unspecified) | -0.3 | 6.1 | 2.0 | 23.2* | 0.9 | -8.0
Cc1ccc2[nH]c(=O)c3cc(C(=O)NCCC(C)C)sc3c2c1 | 1.6 | 3.3 | -3.6 | 0.1 | 0.5 | 2.8
COCCOc1nc2ccccc2nc1C | 29.8* | 5.5 | -2.6 | 9.5 | 0.7 | 5.8
COc1ccc(OC)c(NC(=O)CSc2nnc(-c3cnccn3)n2C)c1 | -1.1 | 2.8 | -0.1 | 1.9 | 4.0 | 5.3
CCOc1ccc(S(=O)(=O)N2CCCC(C(=O)NC3CC3)C2)cc1Cl (stereo unspecified) | 3.0 | -0.9 | 0.7 | 4.2 | 0.9 | -9.2
O=C(Nc1nc2ccccc2n1CCN1CCOCC1)c1ccc(COc2ccccc2Br)o1 | -13.0 | 17.5 | -4.3 | -8.0 | 8.3 | 43.1*
CNC(=O)c1nnsc1S(=O)c1ccc(Cl)cc1 (stereo unspecified) | 0.4 | 14.3 | 7.6 | -2.2 | 3.7 | 28.3*
CCc1ccc(C2CC(=O)N3CN(c4ccccc4)CSC3=C2C#N)cc1 (stereo unspecified) | 2.9 | -3.8 | -0.5 | -8.9 | 0.2 | 1.0
COc1cccc(NC(=O)c2nc3nc(C)cc(C(F)F)n3n2)c1 | -4.8 | 3.2 | 0.4 | 8.2 | 0.5 | -20.6
CN(CC(=O)Nc1ccc(N2CCOCC2)cc1)C(=O)CCNC(=O)c1ccc(Br)cc1 | 3.9 | 3.1 | 1.1 | 8.4 | 1.1 | -5.9
CN(C)c1c(F)cc(C(=O)NCc2ccccc2)cc1F | -1.4 | 6.5 | -1.7 | 6.4 | 0.8 | -6.3
CON(C)C(=O)CCN(Cc1ccccc1)C(=O)OC(C)(C)C | 18.6* | -5.4 | -4.0 | 12.0 | 2.5 | -7.4
Cc1ccc(C(=O)Nc2cccc(C(=O)NCc3ccccc3)c2)o1 | -6.3 | 11.5 | -3.7 | -0.8 | 3.7 | 26.9*
Cc1cc(NC(=O)c2cccnc2)ccc1NC(=O)c1cc2ccccc2o1 | -15.3 | -1.4 | 5.8 | -8.8 | 33.0* | -14.8
COc1cccc(NC(=O)c2cc(Cl)nnc2Cl)c1 | 8.2 | -0.2 | -5.0 | 23.9* | 4.5 | -6.6
Cc1ccccc1N1CCN(CCCN2C(=O)CC(=C(c3ccccc3)c3ccccc3)C2=O)CC1 | -14.1 | -0.6 | -8.9 | -17.1 | -3.0 | 38.3*
N#C/C(=C/c1ccc(N2CCOCC2)o1)C(=O)NC1CCCCC1 | -8.8 | 15.6 | 30.5* | -2.6 | 9.6 | -1.1
COc1ccc(S(=O)(=O)CCc2nnc(NC(=O)c3cccs3)s2)cc1 | -0.1 | 0.1 | -0.4 | 2.8 | 0.6 | 13.2
SMILES | CHRM5 PAM | M5 antag | M5 ag | M4 PAM | CHRM4 agonist | M4 antag
O=C(NCc1ccc2c(c1)OCO2)C(=O)NCC1OCCN1S(=O)(=O)c1ccccc1 (stereo unspecified) | -3.6 | -1.4 | -1.3 | -2.5 | 2.4 | 7.9
CCOC(=O)c1nnc(-c2ccccc2)nc1Sc1ccccc1Cl | -1.9 | 29.2* | 0.3 | 1.0 | -0.1 | -10.7
COc1cccc(/C=C/C(=O)NNC(=O)c2cc(C)oc2C)c1 | 3.2 | 0.6 | 1.9 | -3.8 | 0.2 | -6.8
COc1cccc(N2CCN(C(=O)c3cccc(NC4=NC5CS(=O)(=O)CC5S4)c3)CC2)c1 (stereo unspecified) | -7.0 | 6.2 | 2.5 | -0.9 | 3.4 | 5.5
Nc1ncc(Br)cc1S(=O)(=O)N1CCCCCC1 | -14.9 | 29.2* | -8.0 | -2.1 | 0.9 | -2.1
CN1CCN(C2Cc3cc(F)ccc3Sc3ccc(Cl)cc32)CC1 (stereo unspecified) | -35.1 | 80.5* | -14.7 | -75.5 | 15.9 | 84.4*
O=C(Nc1cccc(-c2cccc(Cl)c2)c1)C1CCN(Cc2nccs2)CC1 | -3.6 | 3.4 | -0.2 | -5.5 | 11.0 | 1.3
O=C(Cc1ccc(Cl)cc1)Nc1ccccc1C(=O)N1CCCCC1 | -11.7 | 27.6* | -0.1 | -2.9 | 1.1 | 2.7
Cc1ccc2c(c1)N(C(=O)CCC(=O)N1CCN(c3ccccn3)CC1)CC(C)O2 (stereo unspecified) | -4.5 | 4.1 | -0.2 | -4.6 | 3.5 | 2.8
Cc1ccc(-c2nc3c(Cl)cc(C(F)(F)F)cn3c2Cc2ccccc2C(F)(F)F)cc1 | -1.5 | -2.6 | -0.9 | 18.1 | 1.1 | -8.9
O=[N+]([O-])c1ccc(Nc2ccccc2)c2nonc12 | -8.4 | -0.7 | 6.6 | -11.2 | 20.6 | -7.8
CC1=CC(=O)C(C(C)C)=C/C1=N/OS(=O)(=O)c1ccccc1 | -27.9 | 50.6* | 9.6 | -16.3 | 29.4 | 78.9*
O=[N+]([O-])c1ccc2c(c1)C(O)n1ncnc1S2 (stereo unspecified) | 4.9 | -1.4 | -2.2 | 7.1 | 0.8 | 1.6
CCOC(=O)C1CCC(CNCc2ccc(Cl)cc2)CC1 (stereo unspecified) | -15.3 | 21.0 | -7.0 | -14.0 | 2.5 | 41.9*
O=[N+]([O-])c1cnc(Sc2ccncn2)c([N+](=O)[O-])c1 | -1.1 | -4.4 | 2.6 | -3.1 | 3.3 | -7.9
COc1ccc(C(=O)O)cc1NC(=S)NC(=O)/C=C/c1ccc(C(C)C)cc1 | -0.7 | 12.6 | -3.2 | -1.3 | 0.0 | 8.5
